{"source": "ChEMBL document CHEMBL5696442", "about": "“Discovery of type II inhibitors of TGFβ-activated kinase 1 (TAK1) and mitogen-activated protein kinase kinase kinase kinase 2 (MAP4K2)” (J Med Chem, 2015)", "key": {"[1]": {"target": "Calcium/calmodulin-dependent protein kinase type II subunit beta (Homo sapiens) (UniProt Q13554)", "assay": "Inhibition of CaMK2b Lys2 labeling site in human Huh-7 cell lysate at 1 uM by KiNativ Profiling analysis relative to control", "type": "subcellular"}, "[2]": {"target": "Serine/threonine-protein kinase 10 (Homo sapiens) (UniProt O94804)", "assay": "Inhibition of LOK Lys2 labeling site harbouring IIHRDLKAGNVLMTLEGDIR in human Huh-7 cell lysate at 1 uM by KiNativ Profiling analysis relative to control", "type": "subcellular"}, "[3]": {"target": "Phosphatidylinositol 4-kinase type 2-beta (Homo sapiens) (UniProt Q8TCG2)", "sequence (Q8TCG2 whole entry)": "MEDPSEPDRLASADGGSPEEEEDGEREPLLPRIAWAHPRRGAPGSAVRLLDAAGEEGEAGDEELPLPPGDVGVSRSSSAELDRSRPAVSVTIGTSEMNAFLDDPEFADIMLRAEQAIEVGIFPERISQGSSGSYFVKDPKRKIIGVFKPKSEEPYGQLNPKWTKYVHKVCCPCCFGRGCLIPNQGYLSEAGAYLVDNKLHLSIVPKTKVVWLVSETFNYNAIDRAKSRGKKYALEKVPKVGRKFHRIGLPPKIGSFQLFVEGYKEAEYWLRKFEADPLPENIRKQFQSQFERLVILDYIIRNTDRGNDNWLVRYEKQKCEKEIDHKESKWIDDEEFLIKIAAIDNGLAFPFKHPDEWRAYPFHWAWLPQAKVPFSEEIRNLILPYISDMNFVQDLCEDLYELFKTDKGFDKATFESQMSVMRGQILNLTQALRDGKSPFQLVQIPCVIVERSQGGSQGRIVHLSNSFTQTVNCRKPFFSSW", "assay": "Inhibition of PI4K2B ATP labeling site in human Huh-7 cells at 1 uM by KiNativ Profiling analysis relative to control", "type": "cell-based"}, "[4]": {"target": "Ribosomal protein S6 kinase alpha-3 (Homo sapiens) (UniProt P51812)", "assay": "Inhibition of RSK2 domain2 Lys1 labeling site in human Huh-7 cells at 1 uM by KiNativ Profiling analysis relative to control", "type": "cell-based"}, "[5]": {"target": "Serine/threonine-protein kinase ATR (Homo sapiens) (UniProt Q13535)", "assay": "Inhibition of ATR ATP labeling site in human Huh-7 cell lysate at 1 uM by KiNativ Profiling analysis relative to control", "type": "subcellular"}, "[6]": {"target": "T1, Scaffold protein ILK (Homo sapiens) (UniProt Q13418)", "T1 sequence (whole entry)": "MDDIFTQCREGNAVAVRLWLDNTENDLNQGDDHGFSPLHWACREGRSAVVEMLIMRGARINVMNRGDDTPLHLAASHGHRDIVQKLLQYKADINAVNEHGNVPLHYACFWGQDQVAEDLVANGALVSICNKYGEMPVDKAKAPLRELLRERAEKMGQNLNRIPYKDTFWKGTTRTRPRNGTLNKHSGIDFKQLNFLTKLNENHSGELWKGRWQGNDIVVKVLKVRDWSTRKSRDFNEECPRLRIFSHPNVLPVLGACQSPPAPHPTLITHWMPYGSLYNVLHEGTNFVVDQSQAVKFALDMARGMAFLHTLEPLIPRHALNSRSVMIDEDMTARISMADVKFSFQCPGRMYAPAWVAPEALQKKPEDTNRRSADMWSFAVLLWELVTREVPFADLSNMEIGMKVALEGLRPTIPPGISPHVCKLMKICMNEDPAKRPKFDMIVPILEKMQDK", "assay": "Inhibition of ILK Lys1 labeling site in human Huh-7 cell lysate at 1 uM by KiNativ Profiling analysis relative to control", "type": "subcellular"}, "[7]": {"target": "Tyrosine-protein kinase ABL1 (Homo sapiens, UniProt P00519)", "assay": "Inhibition of ABL Lys1 labeling site in human A-375 cells at 0.5 uM by KiNativ Profiling analysis relative to control", "type": "cell-based"}, "[8]": {"system": "Proto-oncogene tyrosine-protein kinase receptor Ret (Homo sapiens), P07949 [V804M]", "assay": "Inhibition of RET V804M mutant (unknown origin) at 10 uM by Ambit Kinomescan binding assay relative to control; values are per cent of control"}, "[9]": {"assay": "Inhibition of KHS1/2 K2 labeling site in human Huh-7 cells at 1 uM by KiNativ Profiling analysis relative to control", "conditions": "condition cancer"}, "[10]": {"assay": "Inhibition of KHS1 Lys1 labeling site in human A-375 cells at 5 uM by KiNativ Profiling analysis relative to control", "conditions": "condition cancer"}, "[11]": {"target": "Serine/threonine-protein kinase 38-like (Homo sapiens) (UniProt Q9Y2H1)", "sequence (Q9Y2H1 2-464 limits assumed)": "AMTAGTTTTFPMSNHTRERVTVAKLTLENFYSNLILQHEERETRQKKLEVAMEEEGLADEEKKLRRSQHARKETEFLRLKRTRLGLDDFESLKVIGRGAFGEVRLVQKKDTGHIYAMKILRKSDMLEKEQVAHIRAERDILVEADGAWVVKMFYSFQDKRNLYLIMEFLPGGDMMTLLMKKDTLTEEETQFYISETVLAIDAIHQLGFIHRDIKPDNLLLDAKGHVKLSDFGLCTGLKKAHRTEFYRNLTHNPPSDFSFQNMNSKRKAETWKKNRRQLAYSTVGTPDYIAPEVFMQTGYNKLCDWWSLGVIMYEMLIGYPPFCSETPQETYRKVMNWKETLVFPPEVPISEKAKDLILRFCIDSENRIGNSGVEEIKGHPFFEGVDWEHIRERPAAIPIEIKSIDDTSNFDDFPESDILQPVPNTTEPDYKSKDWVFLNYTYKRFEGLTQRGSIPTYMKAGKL", "assay": "Inhibition of NDR2 Lys1 labeling site harbouring KDTGHIYAMKILR in human A-375 cells at 0.5 uM by KiNativ Profiling analysis relative to control", "type": "cell-based"}, "[12]": {"target": "T2, Serine/threonine-protein kinase TBK1 (Homo sapiens) (UniProt Q9UHD2)", "T2 sequence (whole entry)": "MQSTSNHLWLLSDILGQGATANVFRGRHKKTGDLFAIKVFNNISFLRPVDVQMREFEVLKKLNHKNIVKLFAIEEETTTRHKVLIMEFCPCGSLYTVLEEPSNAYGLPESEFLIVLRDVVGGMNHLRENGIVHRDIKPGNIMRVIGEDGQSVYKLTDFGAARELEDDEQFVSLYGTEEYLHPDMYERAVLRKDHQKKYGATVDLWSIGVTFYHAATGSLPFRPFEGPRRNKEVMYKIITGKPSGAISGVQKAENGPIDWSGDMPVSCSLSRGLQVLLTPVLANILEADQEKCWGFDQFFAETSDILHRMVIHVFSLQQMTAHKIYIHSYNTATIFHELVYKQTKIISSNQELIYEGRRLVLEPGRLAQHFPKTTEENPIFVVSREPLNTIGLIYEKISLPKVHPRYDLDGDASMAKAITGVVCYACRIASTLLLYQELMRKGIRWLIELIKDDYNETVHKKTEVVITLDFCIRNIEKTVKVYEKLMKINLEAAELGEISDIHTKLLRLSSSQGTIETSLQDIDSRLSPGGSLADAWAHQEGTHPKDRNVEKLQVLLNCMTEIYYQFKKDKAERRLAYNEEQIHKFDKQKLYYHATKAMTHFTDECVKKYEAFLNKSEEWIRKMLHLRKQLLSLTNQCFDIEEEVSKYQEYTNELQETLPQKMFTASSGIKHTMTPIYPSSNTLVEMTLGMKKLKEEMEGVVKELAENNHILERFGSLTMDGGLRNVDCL", "assay": "Inhibition of TBK1 Lys2 labeling site in human A-375 cells at 5 uM by KiNativ Profiling analysis relative to control", "type": "cell-based"}, "[13]": {"system": "Receptor-type tyrosine-protein kinase FLT3 (Homo sapiens), P36888 [N841I]", "assay": "Inhibition of FLT3 N841I mutant (unknown origin) at 1 uM by Ambit Kinomescan binding assay relative to control; values are per cent of control"}, "[14]": {"target": "Cyclin-dependent kinase 8 (Homo sapiens) (UniProt P49336)", "sequence (P49336 whole entry)": "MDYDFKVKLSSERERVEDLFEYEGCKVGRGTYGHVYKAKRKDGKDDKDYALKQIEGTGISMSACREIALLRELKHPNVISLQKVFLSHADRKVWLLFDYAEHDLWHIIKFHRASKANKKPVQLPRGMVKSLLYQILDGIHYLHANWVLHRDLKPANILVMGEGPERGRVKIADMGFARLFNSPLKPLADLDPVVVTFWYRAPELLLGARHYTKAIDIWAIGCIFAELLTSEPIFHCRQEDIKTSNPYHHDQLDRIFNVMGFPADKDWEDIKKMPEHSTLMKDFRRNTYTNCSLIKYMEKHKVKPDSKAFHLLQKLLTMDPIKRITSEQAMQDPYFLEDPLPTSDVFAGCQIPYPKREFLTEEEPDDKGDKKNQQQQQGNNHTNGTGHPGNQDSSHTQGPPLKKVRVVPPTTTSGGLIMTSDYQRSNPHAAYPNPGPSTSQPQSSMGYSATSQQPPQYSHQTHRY", "assay": "Inhibition of CDK8 (unknown origin) at 1 uM by Ambit Kinomescan binding assay relative to control"}, "[15]": {"target": "Serine/threonine-protein kinase Nek4 (Homo sapiens) (UniProt P51957)", "sequence (P51957 whole entry, looked up)": "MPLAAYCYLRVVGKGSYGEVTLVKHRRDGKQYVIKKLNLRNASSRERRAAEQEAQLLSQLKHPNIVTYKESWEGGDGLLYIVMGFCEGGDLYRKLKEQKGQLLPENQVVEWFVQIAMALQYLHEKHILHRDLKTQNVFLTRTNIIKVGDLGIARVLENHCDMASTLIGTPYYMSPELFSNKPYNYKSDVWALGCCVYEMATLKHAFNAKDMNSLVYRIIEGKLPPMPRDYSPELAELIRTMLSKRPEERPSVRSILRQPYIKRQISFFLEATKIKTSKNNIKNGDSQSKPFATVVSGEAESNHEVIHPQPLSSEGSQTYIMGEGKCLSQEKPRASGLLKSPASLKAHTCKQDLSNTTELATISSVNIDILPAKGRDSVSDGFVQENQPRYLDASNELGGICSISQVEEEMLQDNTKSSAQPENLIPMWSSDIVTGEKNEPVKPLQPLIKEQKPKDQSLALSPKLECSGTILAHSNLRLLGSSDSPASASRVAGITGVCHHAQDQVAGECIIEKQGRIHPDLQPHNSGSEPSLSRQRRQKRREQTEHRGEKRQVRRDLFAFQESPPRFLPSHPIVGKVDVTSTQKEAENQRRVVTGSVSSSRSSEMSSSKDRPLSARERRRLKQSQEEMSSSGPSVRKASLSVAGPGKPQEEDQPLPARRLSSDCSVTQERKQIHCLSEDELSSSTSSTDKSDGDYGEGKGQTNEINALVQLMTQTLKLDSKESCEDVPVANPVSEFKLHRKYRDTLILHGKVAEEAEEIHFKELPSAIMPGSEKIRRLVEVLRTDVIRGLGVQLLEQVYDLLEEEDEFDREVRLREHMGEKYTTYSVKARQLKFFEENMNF", "assay": "Inhibition of NEK4 Lys2 labeling site in human A-375 cells at 5 uM by KiNativ Profiling analysis relative to control", "type": "cell-based"}, "[16]": {"assay": "Inhibition of KHS1 (unknown origin) Lys1 labeling site by KiNativ Profiling analysis", "design": "species or system Homo sapiens"}, "[17]": {"target": "Ribosomal protein S6 kinase alpha-2 (Homo sapiens) (UniProt Q15349)", "sequence (Q15349 whole entry, the tested form may be a part)": "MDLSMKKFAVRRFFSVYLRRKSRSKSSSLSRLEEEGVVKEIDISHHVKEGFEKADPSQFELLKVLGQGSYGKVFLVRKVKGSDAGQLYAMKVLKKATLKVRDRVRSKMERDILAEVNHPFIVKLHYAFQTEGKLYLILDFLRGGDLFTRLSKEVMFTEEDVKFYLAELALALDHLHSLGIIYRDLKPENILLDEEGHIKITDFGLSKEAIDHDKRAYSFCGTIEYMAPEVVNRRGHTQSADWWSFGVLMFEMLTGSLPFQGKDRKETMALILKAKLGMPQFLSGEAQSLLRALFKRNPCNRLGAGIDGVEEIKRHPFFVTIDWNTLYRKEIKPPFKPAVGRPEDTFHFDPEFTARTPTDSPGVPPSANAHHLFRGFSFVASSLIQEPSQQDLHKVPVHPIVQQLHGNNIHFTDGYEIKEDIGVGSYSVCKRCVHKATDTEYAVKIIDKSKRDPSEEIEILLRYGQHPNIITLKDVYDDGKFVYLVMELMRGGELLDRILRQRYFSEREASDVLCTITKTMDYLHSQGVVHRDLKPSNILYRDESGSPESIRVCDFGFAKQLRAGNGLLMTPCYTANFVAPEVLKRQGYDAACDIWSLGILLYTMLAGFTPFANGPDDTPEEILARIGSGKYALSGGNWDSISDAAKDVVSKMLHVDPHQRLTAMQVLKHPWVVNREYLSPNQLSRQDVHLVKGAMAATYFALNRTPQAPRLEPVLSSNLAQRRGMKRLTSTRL", "assay": "Inhibition of C-terminal RSK3 kinase domain 2 (unknown origin) at 1 uM by Ambit Kinomescan binding assay relative to control", "outline": "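In vitro ATP-site competition binding assay against a panel of over 420 kinases (KinomeScan), with compound tested at 10 or 1 μM.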"}, "[18]": {"target": "Serine/threonine-protein kinase 24 (Homo sapiens) (UniProt Q9Y6E0)", "sequence (Q9Y6E0 whole entry, looked up)": "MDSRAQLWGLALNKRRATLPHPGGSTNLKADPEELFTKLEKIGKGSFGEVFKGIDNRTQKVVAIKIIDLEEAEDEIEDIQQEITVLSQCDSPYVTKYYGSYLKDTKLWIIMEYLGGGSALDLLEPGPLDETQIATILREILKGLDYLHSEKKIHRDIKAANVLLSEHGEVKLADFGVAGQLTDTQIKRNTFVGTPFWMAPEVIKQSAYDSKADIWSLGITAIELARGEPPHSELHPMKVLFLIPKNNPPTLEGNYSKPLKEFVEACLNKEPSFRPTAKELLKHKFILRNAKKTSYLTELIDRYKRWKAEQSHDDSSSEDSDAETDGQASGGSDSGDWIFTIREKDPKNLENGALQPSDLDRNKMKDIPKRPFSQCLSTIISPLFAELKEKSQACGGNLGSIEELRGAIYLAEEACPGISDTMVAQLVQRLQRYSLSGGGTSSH", "assay": "Inhibition of MST3 (unknown origin) at 1 uM by Ambit Kinomescan binding assay relative to control"}, "[19]": {"target": "Phosphatidylinositol 4-kinase alpha (Homo sapiens) (UniProt P42356)", "assay": "Inhibition of PI4KA ATP labeling site in human A-375 cells at 0.05 uM by KiNativ Profiling analysis relative to control", "type": "cell-based"}, "[20]": {"target": "Vascular endothelial growth factor receptor 2 (Homo sapiens) (UniProt P35968)", "sequence (P35968 whole entry)": "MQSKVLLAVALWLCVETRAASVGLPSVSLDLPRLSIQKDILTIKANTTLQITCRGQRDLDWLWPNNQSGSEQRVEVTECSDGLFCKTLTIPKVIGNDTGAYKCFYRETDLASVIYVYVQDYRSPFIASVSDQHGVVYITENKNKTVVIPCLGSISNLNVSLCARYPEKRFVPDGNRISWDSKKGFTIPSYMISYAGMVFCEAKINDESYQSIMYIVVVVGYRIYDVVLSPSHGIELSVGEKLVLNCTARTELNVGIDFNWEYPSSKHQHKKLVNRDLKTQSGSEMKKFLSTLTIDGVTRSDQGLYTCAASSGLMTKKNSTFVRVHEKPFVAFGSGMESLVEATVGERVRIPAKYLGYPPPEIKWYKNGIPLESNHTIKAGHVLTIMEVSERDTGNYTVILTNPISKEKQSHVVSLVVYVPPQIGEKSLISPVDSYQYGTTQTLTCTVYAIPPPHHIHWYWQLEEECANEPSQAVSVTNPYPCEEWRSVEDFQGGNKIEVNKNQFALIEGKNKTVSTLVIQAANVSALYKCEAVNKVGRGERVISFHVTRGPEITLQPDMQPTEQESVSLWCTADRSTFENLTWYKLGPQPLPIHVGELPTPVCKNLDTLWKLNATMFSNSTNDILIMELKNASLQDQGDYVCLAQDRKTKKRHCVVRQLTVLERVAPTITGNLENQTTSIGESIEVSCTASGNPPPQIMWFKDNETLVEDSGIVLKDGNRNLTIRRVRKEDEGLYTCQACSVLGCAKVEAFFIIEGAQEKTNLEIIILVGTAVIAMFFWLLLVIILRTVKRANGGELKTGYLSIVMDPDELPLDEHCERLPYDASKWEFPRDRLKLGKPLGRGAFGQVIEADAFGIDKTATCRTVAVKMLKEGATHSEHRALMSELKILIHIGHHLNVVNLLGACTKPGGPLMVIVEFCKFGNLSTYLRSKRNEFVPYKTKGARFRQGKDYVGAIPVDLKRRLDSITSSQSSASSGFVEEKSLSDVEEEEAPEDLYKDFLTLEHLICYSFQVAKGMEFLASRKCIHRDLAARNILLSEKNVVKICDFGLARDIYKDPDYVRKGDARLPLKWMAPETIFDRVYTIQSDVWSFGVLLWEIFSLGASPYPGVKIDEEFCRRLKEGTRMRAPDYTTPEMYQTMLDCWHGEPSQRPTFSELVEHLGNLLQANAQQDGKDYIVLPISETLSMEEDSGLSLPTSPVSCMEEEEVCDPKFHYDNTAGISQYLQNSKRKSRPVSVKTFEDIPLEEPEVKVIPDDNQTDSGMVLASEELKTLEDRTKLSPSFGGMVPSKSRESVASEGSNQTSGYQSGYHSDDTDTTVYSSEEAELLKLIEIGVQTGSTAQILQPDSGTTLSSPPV", "assay": "Inhibition of VEGFR2 (unknown origin) at 1 uM by Ambit Kinomescan binding assay relative to control"}}, "data": [{"smiles": "CNc1cc(Oc2cc(C(=O)Nc3cc(N4CCN(C)CC4)cc(C(F)(F)F)c3)ccc2C)ncn1", "values": [{"measurement": "inhibition", "setting": "[1]", "value": 0.7, "unit": "%"}, {"measurement": "inhibition", "setting": "[2]", "value": 12.3, "unit": "%"}, {"measurement": "inhibition", "setting": "[3]", "value": 16, "unit": "%"}, {"measurement": "inhibition", "setting": "[4]", "value": 4.1, "unit": "%"}, {"measurement": "inhibition", "setting": "[5]", "value": 5.1, "unit": "%"}, {"measurement": "inhibition", "setting": "[6]", "value": -6.9, "unit": "%"}]}, {"smiles": "CCN1CCN(Cc2ccc(NC(=O)c3ccc(C)c(Oc4ccnc5[nH]ccc45)c3)cc2C(F)(F)F)CC1", "values": [{"measurement": "inhibition", "setting": "[7]", "value": 85.5, "unit": "%"}, {"measurement": "residual activity", "setting": "[8]", "value": 1, "unit": "%"}, {"measurement": "inhibition at 1 µM", "setting": "[9]", "value": 6.6, "unit": "%"}, {"measurement": "inhibition at 5 µM", "setting": "[10]", "value": 61.3, "unit": "%"}, {"measurement": "inhibition", "setting": "[11]", "value": 31.6, "unit": "%"}]}, {"smiles": "CCN1CCN(Cc2ccc(NC(=O)c3ccc(C)c(/C=C/c4cnc5[nH]ccc5c4OC)c3)cc2C(F)(F)F)CC1", "values": [{"measurement": "inhibition", "setting": "[12]", "value": 37.6, "unit": "%"}, {"measurement": "residual activity", "setting": "[13]", "value": 2.3, "unit": "%"}, {"measurement": "inhibition", "setting": "[14]", "value": 25, "unit": "%"}, {"measurement": "inhibition", "setting": "[15]", "value": 50.4, "unit": "%"}, {"measurement": "IC50", "setting": "[16]", "value": 1200, "unit": "nM"}, {"measurement": "inhibition", "setting": "[17]", "value": 67, "unit": "%"}, {"measurement": "inhibition", "setting": "[18]", "value": 75, "unit": "%"}, {"measurement": "inhibition", "setting": "[19]", "value": 0.8, "unit": "%"}, {"measurement": "inhibition", "setting": "[20]", "value": 14, "unit": "%"}]}]}
